mABHD4 FP: inhibits mouse alpha/beta hydrolase domain 4; actives 0.54% (n = 370,000); AID 720543; purified mABHD4, FP-Rh probe fluorescence polarization; inhibition, % at 8.92 µM;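 active = inhibition exceeding the mean over every tested compound plus 3 SD, cut at about 30% in these data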;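 note: 0% = plate median of compound wells and 100% = S159A mutant with DMSO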
Target sequence (Q8VD66 whole entry, looked up, the tested form may be a part): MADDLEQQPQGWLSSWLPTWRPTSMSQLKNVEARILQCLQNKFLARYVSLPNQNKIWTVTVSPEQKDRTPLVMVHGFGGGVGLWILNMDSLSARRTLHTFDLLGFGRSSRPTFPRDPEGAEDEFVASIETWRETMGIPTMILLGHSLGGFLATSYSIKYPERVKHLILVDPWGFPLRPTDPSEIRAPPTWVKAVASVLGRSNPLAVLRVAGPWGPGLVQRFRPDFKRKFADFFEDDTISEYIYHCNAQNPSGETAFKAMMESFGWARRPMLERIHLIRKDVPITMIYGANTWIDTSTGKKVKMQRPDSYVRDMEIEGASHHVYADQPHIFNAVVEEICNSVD
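System: mouse ABHD4 enzyme, wild type / Medium: HEPES pH 7.0, NaCl, Pluronic buffer / Reagent: FP-Rh activity-based fluorescent probe / Control set: S159A mutant high control, sample median low control / Detection: fluorescence polarization with parallel and perpendicular emission, 525/598 nm / Schedule: 45 min + 60 min at 25 °C / Compound dosing: 8.92 µM, single dose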
TCR-CD3 inh: human TCR-CD3 binding inhibition; actives 0.37% (n = 360,000); AID 651800; TAMRA-labeled TCR probe fluorescence, biochemical; inhibition, % at 9.4 µM; in the data active = inhibition above about 19%;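 note: recombinant mutant TCR 2C K166C tagged with TAMRA read by polarization; 0% = receptor in buffer alone and 100% = receptor with positive control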
SIAE primary: inhibitors of human sialic acid acetylesterase SIAE; AID 1053197; actives 0.69% (n = 370,000); SIAE FP-Rh probe binding, fluorescence polarization; inhibition, % at 9.66 µM;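 active = inhibition above a cutoff: mean of compounds within the control limits plus 3 SD of those, cut at about 17% in these data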;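 note: 0% = plate median of compound wells and 100% = probe without SIAE protein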
Tn6 DDE FP: DD(E)-Tn6 binding inhibition, primary FP screen; inhibition, % at 8.3 µM; P02675; AID 720509; Fibrin DD(E) TRITC-Tn6 fluorescence polarization displacement; actives 0.21% (n = 370,000);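 active = inhibition above a per-campaign cutoff: mean of compounds within control limits plus 3 SD, cut at about 15% in these data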;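 note: 0% = median of all compound wells on the plate and 100% = blocking peptide control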
Tn7 DDE FP: inhibitors of Tn7 peptide binding to human fibrin DD(E); actives 0.13% (n = 370,000); inhibition, % at 8.3 µM; P02675; AID 720508; FP displacement of FITC-Tn7 peptide from fibrin DD(E); 0% = median of compound wells per plate;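 active = inhibition above the mean of compounds falling within the control limits plus 3 SD of them, cut at about 14% in these data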;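 note: 0% = plate median of compound wells and 100% = 10 µM Aha-Tn7 peptide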
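Test system: human clot-derived fibrin DD(E) complex / Quantity: 2 µM final DD(E) protein / Incubation: 10 min plus 3 h, room temperature / Measured by: fluorescence polarization / Benchmarks: high control of 10 µM Aha-Tn7 peptide / Replicates: singlicate testing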
HTRA1 inhibitor: inhibitors of human serine peptidase HTRA1 | recombinant HTRA1, FP-rhodamine activity-based probe, fluorescence polarization | AID 504803 | inhibition, % at 5.96 µM | Q92743 | actives 0.5% (n = 340,000); in the data active = inhibition above about 36%;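 note: 0% = enzyme with DMSO and 100% = wells lacking enzyme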
HTRA1 conf: HTRA1 (human) inhibition, confirmation | shares compounds with HTRA1 inhibitor | recombinant HTRA1, FP-rhodamine activity-based probe, fluorescence polarization | inhibition, % at 5.96 µM | actives 66% (n = 1,600);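 active = mean inhibition over three repeats above a set limit taken from the earlier primary screen, cut at about 37% in these data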;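 note: 0% = HTRA1 with DMSO and 100% = wells lacking HTRA1; inhibitors block probe binding so polarization drops and inhibition rises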
Numbers without * were called inactive; . = not tested or not shown; + = active, no number. This is a sample that favours compounds with a hit; in the whole collection about 1.8% have one here.

SMILES	mABHD4 FP	TCR-CD3 inh	SIAE primary	Tn6 DDE FP	Tn7 DDE FP	HTRA1 inhibitor	HTRA1 conf
CCCC(=O)NC(c1ccc(Cl)cc1Cl)c1ccc2cccnc2c1O (stereo not drawn)	17.5	-10.7	14.6	-4.9	-7.5	53.0*	56.0*
CCCCCCCC(=O)N[C@H]1CC[C@@]23CCCN2C(=O)CCC[C@H]3[C@H]1C	6.2	.	-1.5	-0.4	-6.1	.	.
O=C(c1ccccc1OCc1ccccc1)N(Cc1ccccn1)CC1CCCO1 (stereo not drawn)	-4.9	.	1.3	2.0	0.4	.	.
COc1ccc(-c2cc(-c3nnc(SCC(=O)N4CCOCC4)n3N)[nH]n2)cc1	1.2	.	5.2	0.1	-1.4	.	.
COC(=O)c1cc2c(c3c4cc(F)ccc4n(S(=O)(=O)c4cccc(C)c4)c13)C(=O)N(Cc1ccc(C(F)(F)F)cc1)C2	-9.3	-5.4	-7.1	-0.8	-1.5	.	.
CCCCC(=O)NC(c1ccccc1OC)c1ccc2cccnc2c1O (stereo not drawn)	11.2	-10.9	14.4	4.9	-8.1	59.6*	52.1*
Cc1ccc(NC(=O)N2CCC(N(C)CCC(C)C)CC2)cc1F	0.2	.	-2.6	1.4	1.5	.	.
CCOC(=O)c1ccc(NC(=O)OC[C@@H]2CSCCS(=O)(=O)N2)cc1	-3.2	-2.2	1.6	1.8	6.9	.	.
CC(C)N1CCC1(C)C(=O)Nc1ccc(-n2cccc2)cc1 (stereo not drawn)	2.6	1.1	-0.3	6.2	4.3	.	.
O=[N+]([O-])c1cc2c(cc1C=Nc1ccccc1)OCO2	.	.	.	.	.	51.0*	4.4
CN(CCC1CCOCC1)C(=O)CC1C(=O)NCCN1C/C=C/c1ccccc1 (stereo not drawn)	0.6	4.3	0.8	4.4	-2.5	5.0	.
Cc1ccc(CNC(=O)OC(C)(C)C)c(/C=C/S(=O)(=O)NCCc2ccccc2)c1	-23.7	.	1.1	-2.2	-5.5	.	.
Oc1ccc(/C=N/N2CCN(C3c4ccccc4-c4ccccc43)CC2)cc1O	29.2	13.1	4.5	-1.5	-7.4	37.6*	+
O=S1(=O)c2c(cccc2N2CCC[C@H]2CO)OCCCN1C1CC1	5.6	.	0.1	-3.0	3.5	.	.
CCOc1ccc2nc3cc(N=Nc4ccc(N)nc4N)ccc3c(N)c2c1	.	.	.	.	.	46.9*	69.9*
Cc1[nH]c2ccc(C(=O)O)cc2c1C	-1.4	-0.9	5.1	4.5	-1.9	-0.8	.
COc1ccccc1NS(=O)(=O)c1cc(N)ccc1N1CCOCC1	3.1	-3.7	6.4	-1.3	7.2	37.0*	-13.2
O=CN1CCN(C(=O)C2CCN(c3ncnc4c3sc3cccc(F)c34)CC2)CC1	-4.9	.	6.0	-2.0	9.5	.	.
CCC(=O)NC(c1cccs1)c1ccc2cccnc2c1O (stereo not drawn)	5.6	-9.7	3.1	-5.7	-2.6	41.4*	46.0*
CCOC(=O)c1c(C)oc2c1c(C=NCc1ccccn1)c(O)c1ccccc12	34.3*	1.5	17.9*	4.9	-2.1	43.5*	60.4*
O=C(O)c1cccc(-n2cccc2/C=C2/NC(=O)N(c3cccc(Cl)c3)C2=O)c1	6.5	5.0	0.2	3.0	-2.5	-6.2	.
COc1ccccc1NS(=O)(=O)c1cc(N)ccc1N1CCCC1	27.6	5.0	14.2	-7.6	-5.3	9.7	.
C[C@H](NS(=O)(=O)c1ccc(Cl)cc1)C(=O)OCC(=O)c1ccc[nH]1	-4.6	-6.3	-3.2	-3.4	-1.1	37.6*	-1.1
CN=c1scc(-c2ccc(F)cc2)n1/N=C/c1ccc(O)c(O)c1	32.5*	5.2	5.6	-2.9	6.0	64.2*	69.0*
N#Cc1c(N)sc2c1CCCCCC2	8.0	-2.2	13.9	2.1	-6.2	8.3	.
SMILES	mABHD4 FP	TCR-CD3 inh	SIAE primary	Tn6 DDE FP	Tn7 DDE FP	HTRA1 inhibitor	HTRA1 conf
Oc1ccc(CN2CCc3ccccc3C2)c2cccnc12	5.1	1.9	4.7	-0.1	0.9	58.8*	65.0*
CCCCCCCCCCCCCCCC[N+](C)(C)Cc1ccc(F)cc1	43.9*	4.1	-4.2	2.3	-1.7	64.0*	63.6*
Oc1cc2ccccc2cc1-c1n[nH]c(=S)o1	23.1	1.6	-3.7	2.9	-3.0	48.2*	49.0*
Oc1c(CN2CCCCC2)cc(COCc2ccccc2)c2cccnc12	13.9	-5.8	-2.9	6.8	1.1	64.5*	72.4*
CC(NC(=O)C(NC(=O)OCc1ccccc1)C(C)O)C(=O)OCc1ccccc1 (stereo not drawn)	6.8	-0.3	4.4	4.7	-0.5	.	.
O=C(c1cccc(Cl)c1)N1CCN(c2ccnc3cc(Cl)ccc23)CC1	-1.1	.	-2.3	1.0	-2.2	.	.
CCCCC(=O)NC(c1ccc(N(C)C)cc1)c1ccc2cccnc2c1O (stereo not drawn)	19.5	2.9	13.8	-0.2	-3.1	46.4*	61.0*
CC1(OC(=O)C2CCCC2)C(=O)C=C2C=C(c3ccsc3)N(CCc3c[nH]c4ccccc34)C=C2C1=O (stereo not drawn)	.	.	.	.	.	36.2*	16.9
O=C(COC(=O)c1ccc(Br)o1)NCCCc1ccccc1	2.8	6.9	0.5	-7.8	-0.8	-4.9	.
C#CCN1CC(N(C)CCOC(=O)c2ccc(F)cc2)CS1(=O)=O (stereo not drawn)	6.8	.	1.1	-2.8	-11.3	.	.
Cc1nc(CNC(=O)CC2C(=O)NCCN2Cc2cccc(Oc3ccccc3)c2)cs1 (stereo not drawn)	-5.0	-4.9	6.6	-9.9	-1.0	43.6*	-14.0
COC(=O)[C@]12C[C@H](CC(=O)NCc3cccc4ccccc34)C(=O)N(Cc3ccco3)C1=C[C@H](C(C)(C)C)O[C@@H]2C	-10.2	.	1.0	-3.0	-0.7	.	.
CC(C)NC(=S)N/N=C/c1c[nH]c2ccccc12	8.9	5.1	8.3	6.4	7.4	5.9	.
COC(=O)C1=C(O)/C(=C\c2ccc(CNC(=O)C(=O)Nc3ccc(C)cc3)o2)N=C1C	16.0	-1.5	3.5	2.2	-3.8	45.1*	-4.5
CCCC(=O)NC(c1ccccc1OC)c1ccc2cccnc2c1O (stereo not drawn)	.	.	.	.	.	33.7	.
CC(C)CN(CC(C)C)C(=O)c1ccc2c(c1)NC(=O)C(C)(C)O2	8.8	.	2.4	-8.2	0.5	.	.
Cc1cc(N=Nc2ccccc2)c(NCC(O)C(O)C(O)CO)cc1C (stereo not drawn)	13.9	-7.5	3.9	-2.3	2.4	44.8*	38.5*
Nc1nc(-c2ccccn2)nc(N)c1Cc1ccc(Cl)cc1Cl	7.6	-4.2	-10.2	-2.5	8.6	38.7*	35.5
COC(=O)C[C@@H]1CC[C@H]2[C@H](COc3ccc(NC(=O)Nc4cccc(C#N)c4)cc3C(=O)N2C)O1	-0.1	.	-7.3	-7.1	-4.5	.	.

Screens: PubChem BioAssay, The Scripps Research Institute Molecular Screening Center
